Env fusion inh: inhibitors of HIV Env-mediated cell fusion; hit rate 1.1% among 360,000; HeLa-JRFL Env/CEM21 cell fusion, luciferase; inhibition, % at 12.3 µM;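 active means mean replicate inhibition score of at least 50 and every replicate individually at or above 50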;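 further: 0% = plate neutral controls and 100% = maraviroc near 300 nM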
dFosB activator: enhances mouse delta FosB homodimer DNA binding | AID 493131 | activation, % at 25 µM | P13346 | purified delta FosB, TAMRA-CDK5 oligo fluorescence polarization; percent of positive-control signal above neutral wells | hit rate 0.99% among 340,000;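 active means mean activation above about 17%, with every replicate also reaching it, limit read from the data, passing the limit was not always enough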
Target sequence (P13346 whole entry, looked up): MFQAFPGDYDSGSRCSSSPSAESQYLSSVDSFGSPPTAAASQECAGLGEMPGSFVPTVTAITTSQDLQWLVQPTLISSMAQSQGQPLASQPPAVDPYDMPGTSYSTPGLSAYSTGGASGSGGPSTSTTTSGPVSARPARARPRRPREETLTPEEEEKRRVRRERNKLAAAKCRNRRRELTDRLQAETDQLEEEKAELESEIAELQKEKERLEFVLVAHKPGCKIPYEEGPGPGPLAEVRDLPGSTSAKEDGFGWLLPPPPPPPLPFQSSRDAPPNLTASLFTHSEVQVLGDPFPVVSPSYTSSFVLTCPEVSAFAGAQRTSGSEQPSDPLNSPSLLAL
Cneo AK release: causes C. neoformans cell lysis. adenylate kinase release luminescence, 4 h; normalised: neutral wells 0, clomiphene wells 100. lysis activity, % at 15 µM. hit rate 0.2% among 360,000. AID 651654;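 active means mean lysis activity across replicates of at least 80%, whatever share of replicates individually reach that level; inactive means mean lysis activity below 80%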
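read-out = cell lysis signal | test system = log-phase Cryptococcus neoformans yeast cells | input = cells at 5 × 10^6 per mL | medium = fresh YPD growth medium | signal = luminescent adenylate kinase detection reagent | timing = 4 h at 37 °C static, read 1 h later | dosing = single dose | controls = Clomiphene as positive lysis control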
PAX8 inh HTS: lowers PAX8-driven luciferase in RMG-I cells. RMG-I TPO-luciferase reporter, SteadyGlo, 24 h. hit rate 1.2% among 360,000. inhibition, % at 12.6 µM;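 active means mean replicate inhibition at least 60% with every replicate also reaching 60%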;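 further: luciferase light reporting Pax8 driven TPO promoter activity; plate controls were median of neutral control wells for no effect and mitoxantrone controls for full effect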
GSIS activator: GLuc luminescence reporter in INS-1E cells, primary screen for activators of glucose-dependent secretion of insulin; INS-1E GLuc reporter insulin secretion, 2-3 h; hit rate 0.61% among 370,000; AID 743287; activation, % at 16.6 µM;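 active means lowest replicate activation of at least 40%, so every replicate reaches that level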;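 further: 0% = median of neutral control wells and 100% = median of IBMX positive control wells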
CDK5 p35 inh: inhibitors of human CDK5/p35 kinase; Recombinant CDK5/p35, ADP-Glo luminescence, 60 min; inhibition, % at 10 µM; hit rate 0.01% among 330,000; AID 488839;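 active means highest replicate inhibition of at least 50% and at least 75% of replicates reaching 50%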;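 further: plate controls were DMSO neutral control for no effect and GW8510 at 10 µM for full effect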
Active calls of the source: *; . = no result shown; ! = not confirmed by another sample; [ ] = another dose, or the depositor's remark. Most compounds without a hit are left out; they make up all but 2.9% or so of the library.

SMILES	Env fusion inh	dFosB activator	Cneo AK release	PAX8 inh HTS	GSIS activator	CDK5 p35 inh
c1cc(SC2CCCCC2)cc(-c2nc3cnccn3c2NC2CCCCC2)c1	59*	-2	2	-4	27	1
C[C@@H]1CCCCO[C@H](CN(C)C(=O)NC2CCCCC2)[C@@H](C)CN([C@@H](C)CO)C(=O)c2cc(NC(=O)Nc3ccc(C(F)(F)F)cc3)ccc2O1	39[16.7 µM]	.	1	93*	-1	.
Cc1ccc(S(=O)(=O)Nc2ccc3c(c2)C(=O)N([C@@H](C)CO)C[C@@H](C)[C@@H](CN(C)Cc2ccc(C(F)(F)F)cc2)OCCCC[C@H](C)O3)cc1	15[16.7 µM]	.	54	87*	2	.
Cc1ccc(S(=O)(=O)Nc2ccc3c(c2)C(=O)N([C@@H](C)CO)C[C@@H](C)[C@H](CN(C)C(=O)Nc2ccc(C(F)(F)F)cc2)OCCCC[C@@H](C)O3)cc1	19[16.7 µM]	.	2	40	7	.
CCc1cccc(CC)c1NC(=O)CSc1nnc(C2CC2)n1C	-12	-3	1	8	45*	-2
CCCN(CCC)c1nc(-c2ccccn2)nc2ccccc12	71*	-9	3	60	-24	0
COc1ccc2c(c1OC)C(=O)N1c3ccccc3COC21 (configuration not stated)	.	-25	0	.	.	-1
CN(C)c1nc(N)c([N+](=O)[O-])c(NCc2ccccc2)n1	.	7	1	68*	13	2
CCCC#Cc1ccc([C@@H]2[C@H](C#N)N(S(=O)(=O)c3cccc(F)c3)[C@H]2CO)cc1	-1[16.7 µM]	.	-1	83*	-19	.
C[C@H](CO)N1C[C@H](C)[C@@H](CN(C)Cc2ccc(Cl)c(Cl)c2)Oc2ccc(NS(=O)(=O)c3ccc(Cl)cc3)cc2CC1=O	22[16.7 µM]	.	-1	70*	-12	.
CCOC(=O)/C(C#N)=C/c1ccc(OC)c(OC)c1	-49	-9	2	2	.	-3
C[C@H](CO)N1C[C@H](C)[C@H](CN(C)S(=O)(=O)c2ccc(Cl)cc2)OCc2ccccc2-c2c(n(C)c3ccccc23)C1=O	82*	.	0	88*!	-3	.
C[C@H]1CN([C@@H](C)CO)C(=O)c2c(c3ccccc3n2C)-c2ccccc2CO[C@@H]1CN(C)Cc1ccc(-c2ccccc2)cc1	.	.	.	82*	-14	.
Cc1ccc(S(=O)(=O)/C(=C/Cl)NC(=O)c2ccccc2)cc1	24	-4	.	94*	3	-1
CCCCc1c(-c2ccc(OC)c(OC)c2)ncn1CCc1ccccc1OC	17	.	.	29	-25	.
CNC(=O)C1CC(=O)N(c2ccc(OCC(=O)Nc3ccccc3)cc2)C1 (configuration not stated)	.	-5	-1	-11	55*	-2
Cc1ccc(-n2[nH]c(C)c(/C=N/c3ccccn3)c2=O)cc1	-15	-4	-1	.	1	1
Cc1ccc(-c2ccc3c(c2)O[C@H](CN(C)C(=O)Nc2ccc(C(F)(F)F)cc2)[C@@H](C)CN([C@@H](C)CO)S3(=O)=O)cc1	28[16.7 µM]	.	-2	.	-2	.
CCc1ccc(OCCNc2cc(N3CCNC(C)C3)ccc2[N+](=O)[O-])cc1 (configuration not stated)	.	45*	1	18	-38	0
O=C1O[C@@H](c2ccccc2)[C@@H](c2ccccc2)N2[C@@H](c3ccc(O)cc3)[C@]3(C(=O)Nc4ccc(C#CC5=CCCCC5)cc43)[C@@H](C(=O)O)[C@H]12	3[16.7 µM]	.	-10	.	.	.
Cn1nc(C(=O)N2CCN(S(=O)(=O)c3ccc(Cl)cc3)CC2)c2ccccc2c1=O	14	-11	3	4	-12	0
NC(Cc1ccc(C(F)(F)F)cc1)c1csc(NC(=O)Nc2ccccc2Cl)n1 (configuration not stated)	58*	.	-1	-6	-1	.
Cc1ccc2c(c1)cc(CN(Cc1ccco1)C(=O)N1CCOCC1)c1nnnn12	9	-4	-1	4	17	1
C[C@H]1CCCCO[C@@H](CN(C)C(=O)Nc2ccc(C(F)(F)F)cc2)[C@@H](C)CN([C@@H](C)CO)C(=O)c2cc(NS(=O)(=O)c3cccs3)ccc2O1	28[16.7 µM]	.	52	62*	-5	.
C[C@@H]1CN([C@@H](C)CO)S(=O)(=O)c2ccc(-c3ccc(F)cc3)cc2O[C@@H]1CN(C)Cc1cccc(F)c1	35[16.7 µM]	.	.	.	6	.
SMILES	Env fusion inh	dFosB activator	Cneo AK release	PAX8 inh HTS	GSIS activator	CDK5 p35 inh
CCOC(=O)c1cccc(-c2ccc(C=O)o2)c1	-62	-6	-1	-87	49*	-1
CCCCC[n+]1cccc2c3ccccc3ccc21	97*	7	.	56	-70	-1
C[C@H]1CCCCO[C@H](CN(C)C(=O)Nc2ccc(F)cc2)[C@@H](C)CN([C@@H](C)CO)C(=O)c2cc(NS(=O)(=O)c3cccs3)ccc2O1	26[16.7 µM]	.	7	2	-16	.
O=C(CCCN1C(=O)/C(=C/c2cccs2)SC1=S)Nc1cccc(O)c1	-17	-7	2	67*	-12	2
C[C@@H]1CCCCO[C@@H](CN(C)C(=O)Nc2ccc(C(F)(F)F)cc2)[C@@H](C)CN([C@H](C)CO)C(=O)c2cc(NS(=O)(=O)c3ccc(Cl)cc3)ccc2O1	-1[16.7 µM]	.	2	82*!	-21	.
CCOc1ccc(CCN2C(=S)N([C@@H](Cc3ccc(O)cc3)CN3CCC[C@@H]3CN3C(=S)NC[C@@H]3CC(C)C)C[C@@H]2Cc2ccc(O)cc2)cc1	67*	.	2	98*	-2	.
COCC(=O)Nc1ccc2c(c1)OC[C@@H](C)N(Cc1ccccc1)C[C@@H](C)[C@H](OC)CN(C)C2=O	.	.	.	-27	-15	.
COc1ccc(NC(=O)CS(=O)(=O)Cc2nc(-c3ccc(C)cc3)oc2C)cc1	13	-1	.	6	-24	1
COc1ccc2c3c(n(C)c2c1)[C@H](CO)N(Cc1ccncc1)CC31CN(C(=O)C2CCCC2)C1	.	.	.	0	-9	.
C[C@@H]1CN([C@H](C)CO)C(=O)c2c(c3ccccc3n2C)-c2ccccc2CO[C@H]1CN(C)C	-18[16.7 µM]	.	-3	-37	13	.
C[C@@]12C(=O)N(c3cccc(Cl)c3)C(=O)N1[C@H](c1ccc(Cl)cc1)[C@@H]1C(=O)N(C3CCCCC3)C(=O)[C@@H]12	103*	0	0	11	1	2
C[C@H]1CN([C@@H](C)CO)C(=O)c2cc(-c3ccccc3)cnc2O[C@H]1CN(C)C(=O)Nc1ccc2c(c1)OCO2	-4[16.7 µM]	.	-4	7	-6	.
COc1ccc(-c2cc(NC=O)c3ncc(-c4ccc(OC)c(OC)c4)n3c2)c(OC)c1	-27	.	1	83*	37	.
CN(C)C(=O)c1ccc(-c2ccc([C@H]3[C@@H](C#N)N(S(C)(=O)=O)[C@@H]3CO)cc2)cc1	.	.	0	-12	1	.
O=C(C[C@H]1CC[C@H](NC(=O)C2CC2)[C@H](CO)O1)NCc1ccncc1	-5[16.7 µM]	.	2	0	7	.
C[C@@H]1CCCCO[C@@H](CN(C)C(=O)C2CCCCC2)[C@H](C)CN([C@H](C)CO)C(=O)c2cc(NC(=O)Nc3ccccc3)ccc2O1	5[16.7 µM]	.	0	24	-16	.
Cc1c(O)cnc2nn(-c3ccccc3)c(=N)n12	-13	.	.	-11	42*	.
Cn1c(-c2ccccc2)cccc1=O	-23	2	1	.	28	0
COc1ccc(-n2c(-c3ccc(Br)cc3)c[n+]3c2SC(C)C3)cc1 (configuration not stated)	30	-12	.	74*	-43	2
O=C(c1cccc(F)c1)N1CC(=O)N2[C@H](C1)[C@H](c1ccc(/C=C/c3ccccc3)cc1)[C@@H]2CO	.	.	.	63*	-15	.

Bioassay records as filed in PubChem BioAssay.
